We go through 20 molecules from ChEMBL document CHEMBL4145657 (J Med Chem, 2018).

Data set [1] addresses Kappa-type opioid receptor (Homo sapiens) (UniProt P41145). Nature of the data set: Agonist activity at human kappa opioid receptor expressed in CHO cell membranes at 10 uM incubated for 60 mins by [35S]GTPgammaS binding assay. In kind it is functional. In a few lines:
(§1)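 CHO cell membranes expressing human κ (20 µg), µ (10 µg) or δ (7 µg) opioid receptor. Test compound at 10 µM final, with 10 µM GDP and 0.1 nM [35S]GTPγS in HEPES pH 7.4 buffer containing NaCl, MgCl2, EDTA, DTT and BSA. Incubated 60 min at 22 °C with shaking, then filtered and counted. Nonspecific binding defined with 10 µM unlabeled GTPγS.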

Data set [2] deals with Mu-type opioid receptor (Homo sapiens) (UniProt P35372). Nature of the data set: Agonist activity at human mu opioid receptor expressed in CHO cell membranes at 10 uM incubated for 60 mins by [35S]GTPgammaS binding assay. In kind it is functional. In a few lines:
as §1

Data set [3] has as its target Delta-type opioid receptor (Homo sapiens) (UniProt P41143). Nature of the data set: Agonist activity at human delta opioid receptor expressed in CHO cell membranes at 10 uM incubated for 60 mins by [35S]GTPgammaS binding assay. In kind it is functional. In a few lines: as §1
Background: GTPγS resists hydrolysis and so accumulates on activated G proteins.

Data set [4] has the same target. The settings on record: CHO.
Data set [5] in a line: Clearance in Sprague-Dawley rat plasma at 5 mg/kg, sc measured after 1 to 168 hrs post dose by LC/MS-MS method. In kind it is ADME, organism-based. In a few lines: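 Male Sprague Dawley rats, 10 weeks old, single subcutaneous 5 mg/kg dose at 1 mL/kg. Three rats per timepoint were killed by CO2 at 1, 4, 24, 72 and 168 h. Cardiac blood went into K3EDTA and was spun to plasma. Brains were homogenized 1:5 in 50:50 ethanol:water. Methanol precipitation used buspirone as internal standard. Analysis was by LC/MS-MS on C8 reverse phase. Parameters were taken from the apparent terminal elimination phase.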

A short description of data set [6]: Half life in Sprague-Dawley rat plasma at 5 mg/kg, sc measured after 1 to 168 hrs post dose by LC/MS-MS method. The settings on record: in vivo. In kind it is ADME, organism-based. In a few lines: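 Male Sprague Dawley rats, 10 weeks old, single subcutaneous 5 mg/kg dose at 1 mL/kg. Cardiac blood went into K3EDTA and was spun to plasma. Brains were homogenized 1:5 in 50:50 ethanol:water. Methanol precipitation used buspirone as internal standard. Analysis was by LC/MS-MS on C8 reverse phase. Parameters were taken from the apparent terminal elimination phase.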

In data set [7] the target is Mu-type opioid receptor (Homo sapiens) (UniProt P35372). The settings on record: CHO.
Mu-type opioid receptor (Homo sapiens), sequence (P35372 whole entry): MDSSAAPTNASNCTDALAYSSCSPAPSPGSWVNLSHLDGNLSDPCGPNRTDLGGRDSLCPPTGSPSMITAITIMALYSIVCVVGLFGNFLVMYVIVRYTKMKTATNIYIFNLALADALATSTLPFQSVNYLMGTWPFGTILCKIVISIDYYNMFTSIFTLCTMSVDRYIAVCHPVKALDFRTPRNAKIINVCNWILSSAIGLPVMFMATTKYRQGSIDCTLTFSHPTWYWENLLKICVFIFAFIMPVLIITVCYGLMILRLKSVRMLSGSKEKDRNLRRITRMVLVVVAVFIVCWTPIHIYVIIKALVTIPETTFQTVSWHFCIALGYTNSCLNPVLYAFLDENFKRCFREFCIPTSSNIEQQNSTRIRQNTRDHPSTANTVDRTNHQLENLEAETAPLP
For data set [8] the following is noted: rat, in vivo, sc, 5 mg/kg.

Activity calls are given as the source filed them. The calls are words filed in the database; no cut-off is given here.

Kappa-type opioid receptor (Homo sapiens), sequence (P41145 whole entry): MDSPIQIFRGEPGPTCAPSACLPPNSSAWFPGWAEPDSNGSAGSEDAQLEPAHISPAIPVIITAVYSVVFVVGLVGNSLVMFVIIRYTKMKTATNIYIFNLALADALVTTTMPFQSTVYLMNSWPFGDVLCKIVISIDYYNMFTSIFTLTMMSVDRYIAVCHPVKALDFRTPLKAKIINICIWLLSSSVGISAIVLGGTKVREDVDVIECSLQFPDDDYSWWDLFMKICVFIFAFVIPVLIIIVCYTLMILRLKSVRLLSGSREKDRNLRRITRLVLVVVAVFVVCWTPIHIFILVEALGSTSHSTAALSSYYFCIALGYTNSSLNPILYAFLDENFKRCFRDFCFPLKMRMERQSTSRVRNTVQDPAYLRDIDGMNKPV
Delta-type opioid receptor (Homo sapiens), sequence (P41143 whole entry): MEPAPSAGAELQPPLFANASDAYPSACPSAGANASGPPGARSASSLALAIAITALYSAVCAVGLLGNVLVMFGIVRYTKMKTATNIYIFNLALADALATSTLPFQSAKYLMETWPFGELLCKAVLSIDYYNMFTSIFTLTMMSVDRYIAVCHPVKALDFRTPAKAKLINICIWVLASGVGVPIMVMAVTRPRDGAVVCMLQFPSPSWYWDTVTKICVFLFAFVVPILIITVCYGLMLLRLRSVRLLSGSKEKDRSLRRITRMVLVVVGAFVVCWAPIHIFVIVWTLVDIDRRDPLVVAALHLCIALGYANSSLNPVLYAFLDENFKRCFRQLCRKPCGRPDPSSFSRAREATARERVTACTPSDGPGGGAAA

In the case of `CC(C)[C@@H](CC1CCCC1)NC(=O)[C@H]1Cc2ccc(C(N)=O)cc2CN1`, the result in data set [1], in data set [2] and in data set [3] was inactive.

On to `COc1ccc2c(c1)CN[C@@H](C(=O)N[C@H](CC1CCCCC1)C(C)C)C2`, for which the outcome in data set [1], in data set [2] and in data set [3] was inactive.

As to `CC(C)[C@@H](CC1CCCCC1)NC(=O)[C@H]1Cc2ccc(F)cc2CN1`, the result in data set [1], in data set [2] and in data set [3] was inactive.

Consider `CC(C)[C@@H](CC1CCCCC1)NC(=O)[C@@H]1Cc2ccc(O)cc2CN1`, for which the result in data set [1], in data set [2] and in data set [3] was inactive. Further, the Ke in data set [4] is > 3000 nM.

With `CC(C)[C@H](CC1CCCCC1)NC(=O)[C@H]1Cc2ccc(O)cc2CN1`, the outcome in data set [1], in data set [2] and in data set [3] was inactive. Moreover, the Ke in data set [4] was > 3000 nM.

Regarding `CC(C)[C@@H](CC1CCCCC1)NC(=O)[C@H]1Cc2ccc(O)cc2CN1C`, the outcome in data set [1], in data set [2] and in data set [3] was inactive.

On to `CC(C)[C@H](CC1CCCCC1)NC(=O)[C@@H]1Cc2ccc(O)cc2CN1`, for which the result in data set [1], in data set [2] and in data set [3] was inactive. For the same molecule, the Ke in data set [4] is > 3000 nM.

A word on the CL/F: it is clearance divided by bioavailability, as obtained after extravascular dosing. Regarding `CC(C)[C@@H](CC1CCCCC1)NC(=O)[C@H]1Cc2ccc(C(N)=O)cc2CN1`, the outcome in data set [1], in data set [2] and in data set [3] was inactive. For the same molecule, in data set [5], the CL/F is 4.27 L/h/kg.

For `O=C(N[C@H](CC1CCCCC1)C1CC1)[C@H]1Cc2ccc(O)cc2CN1`, the result in data set [1], in data set [2] and in data set [3] was inactive.

`O=C(NCCC1CCCCC1)[C@H]1Cc2ccc(O)cc2CN1`: the result in data set [1], in data set [2] and in data set [3] was inactive.

With `O=C(N[C@H](CC1CCCC1)C1CC1)[C@H]1Cc2ccc(O)cc2CN1`, the outcome in data set [1], in data set [2] and in data set [3] was inactive.

In data set [6], `CC(C)[C@@H](CC1CCCC1)NC(=O)[C@H]1Cc2ccc(O)cc2CN1` had a t1/2 of 32.1 h. Also, the outcome in data set [1], in data set [2] and in data set [3] was inactive. Further, the results for the Ke in data set [4] and in data set [7] were 1570 nM and 344 nM, respectively. The molecule also showed a CL/F in data set [5] of 7.78 L/h/kg.

For `CC(C)[C@@H](CC1CCCCCC1)NC(=O)[C@H]1Cc2ccc(O)cc2CN1`, the result in data set [1], in data set [2] and in data set [3] was inactive.

Broadly, the Tmax is the time from dosing to the highest level. For the molecule `CC(C)[C@@H](CC1CCCCC1)NC(=O)[C@H]1Cc2ccc(O)cc2CN1`, in data set [6], the t1/2 turned out to be 34.2 h. The outcome in data set [1], in data set [2] and in data set [3] was inactive. In data set [8], the Tmax stood at 1 h. In data set [5], this molecule showed an apparent clearance (CL/F) of 5.92 L/h/kg.

With `CC(C)[C@@H](CN1CC[C@@](C)(c2cccc(O)c2)[C@@H](C)C1)NC(=O)[C@H]1Cc2ccc(O)cc2CN1` [JDTIC], the t1/2 in data set [6] is 28.4 h.

Take `CC(C)[C@@H](CC1CCCCC1)NC(=O)[C@H]1Cc2ccccc2CN1`: the result in data set [1], in data set [2] and in data set [3] was inactive.

For the molecule `CC(C)[C@@H](CC1CCCC1)NC(=O)[C@@]1(C)Cc2ccc(O)cc2CN1`, the outcome in data set [1], in data set [2] and in data set [3] was inactive.

For the molecule `CC1CCC(C[C@@H](NC(=O)[C@H]2Cc3ccc(O)cc3CN2)C(C)C)CC1` (some centres undefined), the result in data set [1], in data set [2] and in data set [3] was inactive.

Regarding `O=C(N[C@H](CC1CCCCC1)c1ccccc1)[C@H]1Cc2ccc(O)cc2CN1`, the outcome in data set [1], in data set [2] and in data set [3] was inactive.

With `CC(C)[C@@H](CC1CCC1)NC(=O)[C@H]1Cc2ccc(O)cc2CN1`, the outcome in data set [1], in data set [2] and in data set [3] was inactive.
